ChEMBL document CHEMBL4673214, “Synthesis and antibacterial bioactivities of cationic deacetyl linezolid amphiphiles” (Eur J Med Chem, 2018)

Experiments:
Staphylococcus aureus [1] = assay: Antibacterial activity against methicillin-resistant Staphylococcus aureus clinical isolate 6 assessed as reduction in bacterial growth incubated for 16 to 20 hrs by CLSI-based broth microdilution method; type: functional; conditions: time 16-20 hrs
In short: (§1)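 Clinical isolates tested by broth microdilution in cation-adjusted Mueller-Hinton broth. Cultures grown 4-6 h (~10^8 CFU/mL) were diluted to ~10^6 CFU/mL and mixed 1:1 with compound serial dilutions made from 256 down to 0.5 µg/mL (pre-mixing). Plates held at 37 °C for 16-20 h, then read for growth. Each concentration run in duplicate, whole experiment at least twice.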

Enterobacteriaceae [2] = assay: Antibacterial activity against NDM1 producing carbapenem-resistant Enterobacteriaceae clinical isolate 7 assessed as reduction in bacterial growth incubated for 16 to 20 hrs by CLSI-based broth microdilution method; type: functional; conditions: time 16-20 hrs; in short: as §1
Klebsiella pneumoniae [3] = assay: Antibacterial activity against carbapenem-resistant Klebsiella pneumoniae clinical isolate 8 assessed as reduction in bacterial growth incubated for 16 to 20 hrs by CLSI-based broth microdilution method; type: functional; conditions: time 16-20 hrs; in short: as §1
Klebsiella pneumoniae [4] = assay: Antibacterial activity against carbapenem-resistant Klebsiella pneumoniae clinical isolate 1 assessed as reduction in bacterial growth incubated for 16 to 20 hrs by CLSI-based broth microdilution method; type: functional; conditions: time 16-20 hrs; in short: as §1
Escherichia coli [5] = assay: Antibacterial activity against Escherichia coli ATCC 25922 assessed as reduction in bacterial growth incubated 16 to 20 hrs by CLSI-based broth microdilution method; type: functional; conditions: time 16-20 hrs
In short: (§2)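 Broth microdilution following CLSI, in cation-adjusted Mueller-Hinton broth. Inoculum from a 4-6 h culture (~10^8 CFU/mL), diluted to ~10^6 CFU/mL. Water stocks were serially diluted in MHB (256 to 0.5 µg/mL) and mixed 1:1 with the inoculum. Plates ran 16-20 h at 37 °C. MIC was read visually. Each concentration was tested in duplicate, and the experiment was repeated at least twice.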

Enterobacteriaceae [6] = assay: Antibacterial activity against NDM1 producing carbapenem-resistant Enterobacteriaceae clinical isolate 4 assessed as reduction in bacterial growth incubated for 16 to 20 hrs by CLSI-based broth microdilution method; type: functional; conditions: time 16-20 hrs; in short: as §1
Enterobacteriaceae [7] = assay: Antibacterial activity against NDM1 producing carbapenem-resistant Enterobacteriaceae clinical isolate 8 assessed as reduction in bacterial growth incubated for 16 to 20 hrs by CLSI-based broth microdilution method; type: functional; conditions: time 16-20 hrs; in short: as §1
Staphylococcus aureus [8] = assay: Antibacterial activity against methicillin-resistant Staphylococcus aureus clinical isolate 3 assessed as reduction in bacterial growth incubated for 16 to 20 hrs by CLSI-based broth microdilution method; type: functional; conditions: time 16-20 hrs; in short: as §1
Staphylococcus aureus [9] = assay: Antibacterial activity against methicillin-resistant Staphylococcus aureus clinical isolate 4 assessed as reduction in bacterial growth incubated for 16 to 20 hrs by CLSI-based broth microdilution method; type: functional; conditions: time 16-20 hrs; in short: as §1
Enterobacteriaceae [10] = assay: Antibacterial activity against NDM1 producing carbapenem-resistant Enterobacteriaceae clinical isolate 5 assessed as reduction in bacterial growth incubated for 16 to 20 hrs by CLSI-based broth microdilution method; type: functional; conditions: time 16-20 hrs; in short: as §1
Staphylococcus aureus [11] = assay: Antibacterial activity against methicillin-resistant Staphylococcus aureus clinical isolate 7 assessed as reduction in bacterial growth incubated for 16 to 20 hrs by CLSI-based broth microdilution method; type: functional; conditions: time 16-20 hrs; in short: as §1
Staphylococcus aureus [12] = assay: Antibacterial activity against methicillin-resistant Staphylococcus aureus clinical isolate 1 assessed as reduction in bacterial growth incubated for 16 to 20 hrs by CLSI-based broth microdilution method; type: functional; conditions: time 16-20 hrs; in short: as §1
Klebsiella pneumoniae [13] = assay: Antibacterial activity against carbapenem-resistant Klebsiella pneumoniae clinical isolate 7 assessed as reduction in bacterial growth incubated for 16 to 20 hrs by CLSI-based broth microdilution method; type: functional; conditions: time 16-20 hrs; in short: as §1
Staphylococcus aureus [14] = assay: Antibacterial activity against methicillin-resistant Staphylococcus aureus clinical isolate 8 assessed as reduction in bacterial growth incubated for 16 to 20 hrs by CLSI-based broth microdilution method; type: functional; conditions: time 16-20 hrs; in short: as §1
Enterobacteriaceae [15] = assay: Antibacterial activity against NDM1 producing carbapenem-resistant Enterobacteriaceae clinical isolate 6 assessed as reduction in bacterial growth incubated for 16 to 20 hrs by CLSI-based broth microdilution method; type: functional; conditions: time 16-20 hrs; in short: as §1
Staphylococcus aureus [16] = assay: Antibacterial activity against methicillin-resistant Staphylococcus aureus clinical isolate 9 assessed as reduction in bacterial growth incubated for 16 to 20 hrs by CLSI-based broth microdilution method; type: functional; conditions: time 16-20 hrs; in short: as §1
Klebsiella pneumoniae [17] = assay: Antibacterial activity against carbapenem-resistant Klebsiella pneumoniae clinical isolate 4 assessed as reduction in bacterial growth incubated for 16 to 20 hrs by CLSI-based broth microdilution method; type: functional; conditions: time 16-20 hrs; in short: as §1
Enterobacteriaceae [18] = assay: Antibacterial activity against NDM1 producing carbapenem-resistant Enterobacteriaceae clinical isolate 10 assessed as reduction in bacterial growth incubated for 16 to 20 hrs by CLSI-based broth microdilution method; type: functional; conditions: time 16-20 hrs; in short: as §1
Enterobacteriaceae [19] = assay: Antibacterial activity against NDM1 producing carbapenem-resistant Enterobacteriaceae clinical isolate 1 assessed as reduction in bacterial growth incubated for 16 to 20 hrs by CLSI-based broth microdilution method; type: functional; conditions: time 16-20 hrs; in short: as §1
Staphylococcus aureus [20] = assay: Antibacterial activity against methicillin-resistant Staphylococcus aureus clinical isolate 10 assessed as reduction in bacterial growth incubated for 16 to 20 hrs by CLSI-based broth microdilution method; type: functional; conditions: time 16-20 hrs; in short: as §1
Staphylococcus aureus [21] = assay: Antibacterial activity against Staphylococcus aureus ATCC 29213 assessed as reduction in bacterial growth incubated for 16 to 20 hrs by CLSI-based broth microdilution method; type: functional; conditions: time 16-20 hrs; in short: as §2
Klebsiella pneumoniae [22] = assay: Antibacterial activity against carbapenem-resistant Klebsiella pneumoniae clinical isolate 2 assessed as reduction in bacterial growth incubated for 16 to 20 hrs by CLSI-based broth microdilution method; type: functional; conditions: time 16-20 hrs; in short: as §1
Staphylococcus aureus [23] = assay: Antibacterial activity against methicillin-resistant Staphylococcus aureus clinical isolate 2 assessed as reduction in bacterial growth incubated for 16 to 20 hrs by CLSI-based broth microdilution method; type: functional; conditions: time 16-20 hrs; in short: as §1
[24] = Hemolytic activity in sheep RBC incubated for 1 hr; type: ADME, cell-based, Ovis aries, Erythrocyte; conditions: sheep red blood cells (erythrocytes)
In short: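 Sheep RBCs were resuspended at 5% in PBS and mixed 3:1 with serial dilutions (2560 to 5 µg/mL, pre-mixing levels), then incubated 1 h at 37 °C. After centrifugation, supernatant A540 was read. Hemolysis % was calculated as (A−A0)/(Atotal−A0)×100, with untreated RBCs as 0% and 0.1% Triton X-100 as total lysis.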

Klebsiella pneumoniae [25] = assay: Antibacterial activity against carbapenem-resistant Klebsiella pneumoniae clinical isolate 9 assessed as reduction in bacterial growth incubated for 16 to 20 hrs by CLSI-based broth microdilution method; type: functional; conditions: time 16-20 hrs; in short: as §1
Enterobacteriaceae [26] = assay: Antibacterial activity against NDM1 producing carbapenem-resistant Enterobacteriaceae clinical isolate 2 assessed as reduction in bacterial growth incubated for 16 to 20 hrs by CLSI-based broth microdilution method; type: functional; conditions: time 16-20 hrs; in short: as §1
Enterobacteriaceae [27] = assay: Antibacterial activity against NDM1 producing carbapenem-resistant Enterobacteriaceae clinical isolate 9 assessed as reduction in bacterial growth incubated for 16 to 20 hrs by CLSI-based broth microdilution method; type: functional; conditions: time 16-20 hrs; in short: as §1
Klebsiella pneumoniae [28] = assay: Antibacterial activity against carbapenem-resistant Klebsiella pneumoniae clinical isolate 3 assessed as reduction in bacterial growth incubated for 16 to 20 hrs by CLSI-based broth microdilution method; type: functional; conditions: time 16-20 hrs; in short: as §1
Klebsiella pneumoniae [29] = assay: Antibacterial activity against carbapenem-resistant Klebsiella pneumoniae clinical isolate 10 assessed as reduction in bacterial growth incubated for 16 to 20 hrs by CLSI-based broth microdilution method; type: functional; conditions: time 16-20 hrs; in short: as §1
[30] = Solubility of the compound in water at room temperature; type: physicochemical; conditions: buffer
Klebsiella pneumoniae [31] = assay: Antibacterial activity against carbapenem-resistant Klebsiella pneumoniae clinical isolate 6 assessed as reduction in bacterial growth incubated for 16 to 20 hrs by CLSI-based broth microdilution method; type: functional; conditions: time 16-20 hrs; in short: as §1
Enterobacteriaceae [32] = assay: Antibacterial activity against NDM1 producing carbapenem-resistant Enterobacteriaceae clinical isolate 3 assessed as reduction in bacterial growth incubated for 16 to 20 hrs by CLSI-based broth microdilution method; type: functional; conditions: time 16-20 hrs; in short: as §1
Enterococcus faecalis = assay: Antibacterial activity against Enterococcus faecalis ATCC 29212 assessed as reduction in bacterial growth incubated 16 to 20 hrs by CLSI-based broth microdilution method; type: functional; conditions: time 16-20 hrs; in short: as §2
Klebsiella pneumoniae [33] = assay: Antibacterial activity against carbapenem-resistant Klebsiella pneumoniae clinical isolate 5 assessed as reduction in bacterial growth incubated for 16 to 20 hrs by CLSI-based broth microdilution method; type: functional; conditions: time 16-20 hrs; in short: as §1
Salmonella enterica = assay: Antibacterial activity against Salmonella enterica ATCC 8387 assessed as reduction in bacterial growth incubated for 16 to 20 hrs by CLSI-based broth microdilution method; type: functional; conditions: time 16-20 hrs; in short: as §2
Staphylococcus aureus [34] = assay: Antibacterial activity against methicillin-resistant Staphylococcus aureus clinical isolate 5 assessed as reduction in bacterial growth incubated for 16 to 20 hrs by CLSI-based broth microdilution method; type: functional; conditions: time 16-20 hrs; in short: as §1
Escherichia coli [35] = assay: Resistance ratio of compound MIC for Escherichia coli ATCC 25922 after 20 passages to compound MIC for Escherichia coli ATCC 25922 after 16 to 20 hrs by CLSI-based broth microdilution method; type: functional
In short: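 Serial passaging: after each 24 h MIC assay, cells grown at 1/2 MIC were transferred and the MIC assayed again, for 20 passages. Done with S. aureus, E. coli and MRSA. MIC plotted against days of passage. Experiment repeated twice.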

In the case of `CCCCCCCCCCCCCC[N+](C)(C)CC(=O)NC[C@H]1CN(c2ccc(N3CCOCC3)c(F)c2)C(=O)O1.[Cl-]`, the MIC (Staphylococcus aureus [1]) was 2 µg/mL, the MIC (Enterobacteriaceae [2]) was 16 µg/mL and the MIC (Klebsiella pneumoniae [3]) was 32 µg/mL. For the same molecule, the MIC (Klebsiella pneumoniae [4]) was 32 µg/mL, the MIC (Escherichia coli [5]) was 16 µg/mL and the MIC (Enterobacteriaceae [6]) was 64 µg/mL. For the same molecule, the MIC (Enterobacteriaceae [7]) was 16 µg/mL, the MIC (Staphylococcus aureus [8]) was 2 µg/mL and the MIC (Staphylococcus aureus [9]) was 4 µg/mL. The MIC (Enterobacteriaceae [10]) was 32 µg/mL, the MIC (Staphylococcus aureus [11]) was 2 µg/mL and the MIC (Staphylococcus aureus [12]) was 4 µg/mL. For the same molecule, the MIC (Klebsiella pneumoniae [13]) was 32 µg/mL, the MIC (Staphylococcus aureus [14]) was 4 µg/mL and the MIC (Enterobacteriaceae [15]) was 32 µg/mL. It also gave an MIC (Staphylococcus aureus [16]) of 2 µg/mL, an MIC (Klebsiella pneumoniae [17]) of 32 µg/mL and an MIC (Enterobacteriaceae [18]) of 16 µg/mL. For the same molecule, the MIC (Enterobacteriaceae [19]) was greater than 64 µg/mL, the MIC (Staphylococcus aureus [20]) was 8 µg/mL and the MIC (Staphylococcus aureus [21]) was 4 µg/mL. For the same molecule, the MIC (Klebsiella pneumoniae [22]) was 32 µg/mL, the MIC (Staphylococcus aureus [23]) was 16 µg/mL and the HC50 at 1 h [24] was 60 µg/mL. It also gave an MIC (Klebsiella pneumoniae [25]) of 32 µg/mL, an MIC (Enterobacteriaceae [26]) greater than 64 µg/mL and an MIC (Enterobacteriaceae [27]) of 16 µg/mL. For the same molecule, the MIC (Klebsiella pneumoniae [28]) was 16 µg/mL, the MIC (Klebsiella pneumoniae [29]) was 32 µg/mL and the solubility [30] was “Soluble”. It also gave an MIC (Klebsiella pneumoniae [31]) of 32 µg/mL, an MIC (Enterobacteriaceae [32]) of 32 µg/mL and an MIC (Enterococcus faecalis) of 4 µg/mL. It also gave an MIC (Klebsiella pneumoniae [33]) of 32 µg/mL, an MIC (Salmonella enterica) of 16 µg/mL and an MIC (Staphylococcus aureus [34]) of 4 µg/mL.
With COLISTIN the MIC (Escherichia coli [5]) was 0.5 µg/mL and the Ratio (Escherichia coli [35]) was 32.
